In data set [1] the test system is Mycolicibacterium smegmatis. The experiment in a line: Antimycobacterial activity against Mycobacterium smegmatis MC2 155 after 3 days by broth microdilution method. The conditions noted are these: str. MC2 155, 72 h. The class given is functional. An outline of the steps: (§1)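 Growth inhibition of M. smegmatis mc²155 (ATCC700084) or M. tuberculosis H37Rv (ATCC27294) determined by broth microdilution; MIC in µg/mL. Where no exact MIC was reachable, the highest concentration technically testable is reported as a lower bound.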
(In broth dilution the organism is exposed to a series of concentrations in liquid medium.)

The test system of another data set is PBMC. The experiment in a line: Cytotoxicity against human PBMC assessed as cell viability after 3 days by AlamarBlue assay. The class given is cell-based. The conditions noted are these: 72 h. Background: Resazurin is reduced to fluorescent resorufin, in cell work by metabolically active cells.
The subject of data set [2] is Mycolicibacterium smegmatis MC2 155.
Data set [3] relates to Mycobacterium tuberculosis. Kind of data set: Antimycobacterial activity against Mycobacterium tuberculosis H37Rv infected in human monocyte-derived macrophages assessed as reduction of colony forming unit at 16 ug/ml after 3 weeks by broth microdilution method in presence of 0.05 ug/ml of isoniazid. The class given is functional, organism-based. An outline of the steps:
(§2)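 Human monocyte-derived macrophages infected with M. tuberculosis H37Rv; each compound added at a concentration giving ≥90% macrophage viability over 3 days of treatment, alone or combined with INH or RIF at a non-antibiotic inhibitory concentration. The read-out was intracellular killing.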

Data set [4] deals with Mycobacterium tuberculosis. Kind of data set: Antimycobacterial activity against Mycobacterium tuberculosis H37Rv infected in human monocyte-derived macrophages assessed as reduction of colony forming unit at 16 ug/ml after 3 weeks by broth microdilution method in presence of 0.5 ug/ml of rifampin. The class given is functional, organism-based. In a few lines:
as §2

Data set [5] has as its system Mycobacterium tuberculosis. The experiment in a line: Antimycobacterial activity against Mycobacterium tuberculosis H37Rv infected in human monocyte-derived macrophages assessed as reduction of colony forming unit at 0.078 ug/ml after 3 weeks by broth microdilution method in presence of 0.05 ug/ml of isoniazid. The class given is functional, organism-based. An outline of the steps: as §2

Data set [6] has as its system Mycobacterium tuberculosis. Kind of data set: Antimycobacterial activity against Mycobacterium tuberculosis H37Rv infected in human monocyte-derived macrophages assessed as reduction of colony forming unit at 0.078 ug/ml after 3 weeks by broth microdilution method in presence of 0.5 ug/ml of rifampin. The class given is functional, organism-based. In a few lines: as §2

For data set [7], the system named is Mycobacterium tuberculosis. Kind of data set: Antimycobacterial activity against Mycobacterium tuberculosis H37Rv infected in human monocyte-derived macrophages assessed as reduction of colony forming unit at 1.25 ug/ml after 3 weeks by broth microdilution method in presence of 0.05 ug/ml of isoniazid. The class given is functional, organism-based. In a few lines: as §2

For data set [8], the system named is Mycobacterium tuberculosis. Kind of data set: Antimycobacterial activity against Mycobacterium tuberculosis H37Rv infected in human monocyte-derived macrophages assessed as reduction of colony forming unit at 1.25 ug/ml after 3 weeks by broth microdilution method in presence of 0.5 ug/ml of rifampin. The class given is functional, organism-based. In a few lines: as §2

In data set [9] the test system is Mycobacterium tuberculosis. The experiment in a line: Antimycobacterial activity against Mycobacterium tuberculosis H37Rv infected in human monocyte-derived macrophages assessed as reduction of colony forming unit at 40 ug/ml after 3 weeks by broth microdilution method in presence of 0.05 ug/ml of isoniazid. The class given is functional, organism-based. In a few lines: as §2

The test system of data set [10] is Mycobacterium tuberculosis. The experiment in a line: Antimycobacterial activity against Mycobacterium tuberculosis H37Rv infected in human monocyte-derived macrophages assessed as reduction of colony forming unit at 40 ug/ml after 3 weeks by broth microdilution method in presence of 0.5 ug/ml of rifampin. The class given is functional, organism-based. An outline of the steps:
as §2

The subject of data set [11] is Mycobacterium tuberculosis. Kind of data set: Antimycobacterial activity against Mycobacterium tuberculosis H37Rv infected in human monocyte-derived macrophages assessed as reduction of colony forming unit at 16 ug/ml after 3 weeks by broth microdilution method. The class given is functional, organism-based. In a few lines:
as §2

In data set [12] the test system is Mycobacterium tuberculosis. Kind of data set: Antimycobacterial activity against Mycobacterium tuberculosis H37Rv infected in human monocyte-derived macrophages assessed as reduction of colony forming unit at 0.078 ug/ml after 3 weeks by broth microdilution method. The class given is functional, organism-based. In a few lines:
as §2

Data set [13] concerns Mycobacterium tuberculosis. The experiment in a line: Antimycobacterial activity against Mycobacterium tuberculosis H37Rv infected in human monocyte-derived macrophages assessed as reduction of colony forming unit at 1.25 ug/ml after 3 weeks by broth microdilution method. The class given is functional, organism-based. In a few lines:
as §2

For data set [14], the system named is Mycobacterium tuberculosis. Kind of data set: Antimycobacterial activity against Mycobacterium tuberculosis H37Rv infected in human monocyte-derived macrophages assessed as reduction of colony forming unit at 40 ug/ml after 3 weeks by broth microdilution method. The class given is functional, organism-based. In a few lines: as §2
In data set [15] the test system is Mycobacterium tuberculosis. The experiment in a line: Antimycobacterial activity against Mycobacterium tuberculosis H37Rv after 3 days by broth microdilution method. Conditions: 72 h. The class given is functional. In a few lines:
as §1

The nature of data set [16]: Ratio of thioridazine IC50 to compound IC50 for human PBMC. The class given is ADME, cell-based. The conditions noted are these: PBMC (peripheral blood mononuclear cells), read-out: Ratio IC50.

Values after ≈ are worked out from the molar mass of the structure shown. Active and inactive are the calls of the source. The calls are words filed in the database; no cut-off is given here.

The term MIC denotes the least concentration at which growth counts as inhibited. Low values mean greater potency, high ones weaker potency. In general, IC50 refers to the midpoint of a concentration-inhibition curve.

Consider `CN1CCCCC1CCn1c2ccccc2c(=O)c2ccccc21` (configuration not stated), for which the MIC in data set [1] was determined as 64 µg/mL (≈ 200 µM). For the same compound, in the data set on PBMC, the IC50 was found to be 2.37 µM. The compound further returned an RFU in [2] of 0.94.

For the compound `c1ccc(CCn2c3ccccc3c3ccccc32)nc1`, in [1], the MIC was over 64 µg/mL. This compound also registered an RFU in [2] of -0.17.

For the compound `c1ccc2c(c1)c1ccccc1n2CCN1CCCCC1`, in [1], the MIC is over 256 µg/mL. In addition, the RFU in data set [2] stood at 0.08.

Consider `CN1CCCCC1CCn1c(C(=O)NC23CC4CC(CC(C4)C2)C3)cc2cc(Cl)ccc21` (mixture of isomers), for which the MIC in data set [1] was over 256 µg/mL. For the same compound, in [2], the RFU is 0.17.

In data set [1], `COc1ccc(C(C#N)(CCC2CCCCN2C)C(C)C)cc1OC` (mixture of isomers) displayed an MIC of over 256 µg/mL. In [2], this compound gave an RFU of 0.72.

As to `Cc1c(Cc2ccccc2)c(=O)n2c3ccccc3n(CCC3CCCCN3C)c2c1C#N` (racemic), in data set [1], the MIC was over 64 µg/mL. Further, the RFU in data set [2] came to 0.66.

In the case of `COc1ccc(N(CCC2CCCCN2C)C(C)C)cc1OC` (racemic), the result in [3], in [4], in data set [5], in data set [6], in data set [7] and in data set [8] was Active. Besides, the outcome in data set [9], in [10], in data set [11], in data set [12], in data set [13] and in data set [14] was Active. In addition, the MIC in data set [1] and in [15] was over 256 µg/mL each time. In addition, the IC50 in the data set with PBMC is 265 µM. The RFU in [2] turned out to be 1.17.

Take `CN1CCCCC1CCn1c2ccccc2c2ccccc21` (racemic): the outcome in data set [3], in data set [4], in data set [5], in [6], in data set [7] and in data set [8] was Active. Besides, the result in data set [9], in [10], in data set [11], in data set [12], in data set [13] and in data set [14] was Active. In addition, the MIC was found to be 256 µg/mL (≈ 875 µM) in data set [1] and 128 µg/mL (≈ 438 µM) in data set [15]. The IC50 with PBMC came to 30 µM. For the same compound, the selectivity ratio in data set [16] is 2. In data set [2], the RFU is 0.95.

Turning to `CN1CCCCC1CCn1ccc2ccc(Br)cc21` (racemic), the result in [3], in [4], in data set [5], in data set [6], in [7] and in [8] was Active. Moreover, the outcome in data set [9], in data set [10], in [11], in [12], in data set [13] and in data set [14] was Active. Also, the MIC in data set [1] was 64 µg/mL (≈ 199 µM); in [15] it was over 256 µg/mL. Also, in the data set with PBMC, the IC50 came to 32.5 µM. The selectivity ratio in data set [16] amounted to 2. For the same compound, in [2], the RFU turned out to be 0.81.

In the case of `CN1CCCCC1CCn1cnc2ccccc21` (racemic), the outcome in data set [3], in data set [4], in data set [5], in [6], in [7] and in [8] was Active. Also, the result in data set [9], in data set [10], in [11], in data set [12], in data set [13] and in data set [14] was Active. Besides, the MIC in data set [1] and in [15] was over 256 µg/mL each time. Besides, in the data set on PBMC, the IC50 came to 702 µM. Further, the RFU in data set [2] was 15.3.

On to `CN1CCCCC1CCN(c1ccccc1)c1ccccc1` (racemic), for which, in data set [1], the MIC is over 64 µg/mL. In addition, the RFU in data set [2] was 0.61.

In [1], `COc1ccc(N(CCC2CCCCN2C)c2ccccc2)cc1OC` (racemic) had an MIC of 256 µg/mL (≈ 722 µM). Also, the RFU in data set [2] turned out to be 0.76.

In the case of `CN1CCCCC1CCN1CCCC1` (racemic), the MIC in data set [1] is over 256 µg/mL. This compound also came in with an RFU in data set [2] of 0.39.

As to `CSc1ccc2c(c1)N(CCC1CCCCN1C)c1ccccc1S2` (configuration not stated) [THIORIDAZINE], the MIC was 30 µg/mL (≈ 81 µM) in data set [1] and 15 µg/mL (≈ 40.5 µM) in data set [15]. Besides, the IC50 in the data set with PBMC stood at 13.8 µM. This compound also yielded an RFU in data set [2] of 0.82.

On to `COc1ccc(CCN(C)CCCC(C#N)(c2ccc(OC)c(OC)c2)C(C)C)cc1OC` (configuration not stated) [VERAPAMIL], for which the MIC stood at 800 µg/mL (≈ 1760 µM) in data set [1] and 512 µg/mL (≈ 1130 µM) in data set [15]. Moreover, the IC50 with PBMC is 117 µM.

These data come from ChEMBL document CHEMBL3593164, “Rational Design and Synthesis of Thioridazine Analogues as Enhancers of the Antituberculosis Therapy” (J Med Chem, 2015).
